Results as given in ChEMBL document CHEMBL3997769, “Discovery and preclinical evaluation of 7-benzyl-N-(substituted)-pyrrolo[3,2-d]pyrimidin-4-amines as single agents with microtubule targeting effects along with triple-acting angiokinase inhibition as antitumor agents” (Bioorg Med Chem, 2017).
Calls of active or inactive are those of the source. The rule behind the calls is not given here.

Key:
OVCAR-3 = test: Growth inhibition of human OVCAR3 cells incubated for 48 hrs by sulforhodamine B assay; type: functional; conditions: OVCAR-3, 48 h
SN12C = test: Growth inhibition of human SN12C cells incubated for 48 hrs by sulforhodamine B assay; type: functional
OVCAR-8 = test: Growth inhibition of human OVCAR8 cells incubated for 48 hrs by sulforhodamine B assay; type: functional; conditions: OVCAR-8, 48 h
Mus musculus [1] = test: Toxicity in Balb/cJ mouse assessed as body weight loss administered three times weekly measured every 2 days during compound dosing; conditions: in vivo, 48 h
Summary of the method: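 Female BALB/cJ mice, 8 weeks old, bearing orthotopic 4T1-Luc2-GFP allografts (7,500 cells implanted in mammary fat pad #4). Dosing began one week after implantation: intraperitoneal, three times weekly, in 5% Pharmasolve plus 5% Solutol HS in normal saline. Body weight reported as percent change at day 40 versus starting weight, with n = 9–10 and one-way ANOVA against untreated controls.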

HeLa = test: Growth inhibition of human HeLa cells measured after 96 hrs by sulforhodamine B assay; type: functional, cell-based
Summary of the method: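 Exposed 96 h to varying compound concentrations in 0.5% DMSO. Cell protein measured by sulforhodamine B; IC50 = concentration halving the increase in cell protein versus untreated cultures.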

4T1 = test: Antitumor activity against luciferase/GFP-tagged mouse 4T1 cells implanted in Balb/CJ mouse assessed as reduction in primary tumor growth at 50 mg/kg, ip administered three times in a week; type: functional, organism-based
HOP-92 = test: Growth inhibition of human HOP92 cells incubated for 48 hrs by sulforhodamine B assay; type: functional; conditions: HOP-92, 48 h
K562 = test: Growth inhibition of human K562 cells incubated for 48 hrs by sulforhodamine B assay; type: functional; conditions: K562, 48 h
SNB-75 = test: Growth inhibition of human SNB75 cells incubated for 48 hrs by sulforhodamine B assay; type: functional; conditions: SNB-75, 48 h
Mus musculus [2] = test: Toxicity in Balb/cJ mouse implanted with luciferase/GFP-tagged mouse 4T1 cells assessed as body weight change at 50 mg/kg, ip administered three times weekly measured at day 40 post dose; type: organism-based; conditions: in vivo
HCT-15 = test: Growth inhibition of human HCT15 cells incubated for 48 hrs by sulforhodamine B assay; type: functional; conditions: HCT-15, 48 h
Chorioallantoic membrane = test: Antiangiogenic activity in Leghorn chicken egg chorioallantoic membrane assessed as inhibition of human VEGF-165/bFGF-induced blood vessels formation measured after 40 hrs by microscopic method; type: functional, tissue-based; conditions: Gallus gallus
HCT-116 = test: Growth inhibition of human HCT116 cells incubated for 48 hrs by sulforhodamine B assay; type: functional; conditions: HCT-116, 48 h
LOX IMVI = test: Growth inhibition of human LOXIMVI cells incubated for 48 hrs by sulforhodamine B assay; type: functional
KM12 = test: Growth inhibition of human KM12 cells incubated for 48 hrs by sulforhodamine B assay; type: functional; conditions: KM12, 48 h
NCI-H226 = test: Growth inhibition of human NCI-H226 cells incubated for 48 hrs by sulforhodamine B assay; type: functional; conditions: NCI-H226, 48 h
CAKI-1 = test: Growth inhibition of human Caki1 cells incubated for 48 hrs by sulforhodamine B assay; type: functional; conditions: CAKI-1, 48 h
SK-MEL-2 = test: Growth inhibition of human SK-MEL-2 cells incubated for 48 hrs by sulforhodamine B assay; type: functional; conditions: SK-MEL-2, 48 h
BT-549 = test: Growth inhibition of human BT549 cells incubated for 48 hrs by sulforhodamine B assay; type: functional; conditions: BT-549, 48 h
Bos taurus = species: Bos taurus; test: Displacement of [3H]colchicine from bovine brain tubulin at 1 uM measured after 10 mins by liquid scintillation counting method relative to control
A549 = test: Growth inhibition of human A549/ATCC cells incubated for 48 hrs by sulforhodamine B assay; type: functional; conditions: A549, 48 h
[3] = Inhibition of bovine brain tubulin assembly preincubated for 15 mins followed by GTP addition measured for 20 mins by spectrophotometric method; set-up: species or system Bos taurus
MOLT-4 = test: Growth inhibition of human MOLT4 cells incubated for 48 hrs by sulforhodamine B assay; type: functional; conditions: MOLT-4, 48 h
OVCAR-5 = test: Growth inhibition of human OVCAR5 cells incubated for 48 hrs by sulforhodamine B assay; type: functional; conditions: OVCAR-5, 48 h
RXF 393 = test: Growth inhibition of human RXF393 cells incubated for 48 hrs by sulforhodamine B assay; type: functional; conditions: RXF 393, 48 h
SK-MEL-5 = test: Growth inhibition of human SK-MEL-5 cells incubated for 48 hrs by sulforhodamine B assay; type: functional; conditions: SK-MEL-5, 48 h
SF-268 = test: Growth inhibition of human SF268 cells incubated for 48 hrs by sulforhodamine B assay; type: functional; conditions: SF-268, 48 h
U-251 = test: Growth inhibition of human U251 cells incubated for 48 hrs by sulforhodamine B assay; type: functional; conditions: U-251, 48 h
HL-60(TB) = test: Growth inhibition of human HL-60(TB) cells incubated for 48 hrs by sulforhodamine B assay; type: functional; conditions: HL-60, 48 h
UO-31 = test: Growth inhibition of human UO31 cells incubated for 48 hrs by sulforhodamine B assay; type: functional; conditions: UO-31, 48 h
DU-145 = test: Growth inhibition of human DU145 cells incubated for 48 hrs by sulforhodamine B assay; type: functional; conditions: DU-145, 48 h
NCI-H322M = test: Growth inhibition of human NCI-H322M cells incubated for 48 hrs by sulforhodamine B assay; type: functional
NCI-H522 = test: Growth inhibition of human NCI-H522 cells incubated for 48 hrs by sulforhodamine B assay; type: functional; conditions: NCI-H522, 48 h
PC-3 = test: Growth inhibition of human PC3 cells incubated for 48 hrs by sulforhodamine B assay; type: functional; conditions: PC-3, 48 h
[4] = Solubility of the compound in water; type: physicochemical; conditions: buffer
HOP-62 = test: Growth inhibition of human HOP62 cells incubated for 48 hrs by sulforhodamine B assay; type: functional; conditions: HOP-62, 48 h
MCF7 = test: Growth inhibition of human MCF7 cells incubated for 48 hrs by sulforhodamine B assay; type: functional; conditions: MCF7, 48 h
SK-MEL-28 = test: Growth inhibition of human SK-MEL-28 cells incubated for 48 hrs by sulforhodamine B assay; type: functional; conditions: SK-MEL-28, 48 h
SF-539 = test: Growth inhibition of human SF539 cells incubated for 48 hrs by sulforhodamine B assay; type: functional; conditions: SF-539, 48 h
COLO 205 = test: Growth inhibition of human COLO205 cells incubated for 48 hrs by sulforhodamine B assay; type: functional; conditions: COLO 205, 48 h
Malme-3M = test: Growth inhibition of human MALME-3M cells incubated for 48 hrs by sulforhodamine B assay; type: functional
786-0 = test: Growth inhibition of human 786-0 cells incubated for 48 hrs by sulforhodamine B assay; type: functional; conditions: 786-0, 48 h
A498 = test: Growth inhibition of human A498 cells incubated for 48 hrs by sulforhodamine B assay; type: functional; conditions: A498, 48 h
SW-620 = test: Growth inhibition of human SW620 cells incubated for 48 hrs by sulforhodamine B assay; type: functional; conditions: SW-620, 48 h

COc1ccc(N(C)c2nc(C)nc3c(Cc4ccccc4)cn(C)c23)cc1.Cl
GI50 (OVCAR-3): 35.2 nM
GI50 (SN12C): 88.7 nM
GI50 (OVCAR-8): 49.1 nM
MTD (Mus musculus [1]): 50 mg/kg
IC50 (HeLa): 14 nM
Activity (4T1): Active
GI50 (HOP-92): 47.1 nM
GI50 (K562): 33.7 nM
GI50 (SNB-75): 27.8 nM
Activity (Mus musculus [2]): Non-Toxic
GI50 (HCT-15): 38.1 nM
IC50 (Chorioallantoic membrane): 2200 nM
GI50 (HCT-116): 35 nM
GI50 (LOX IMVI): 58.8 nM
GI50 (KM12): 44.5 nM
GI50 (NCI-H226): 304 nM
GI50 (CAKI-1): 56.6 nM
GI50 (SK-MEL-2): 28.6 nM
GI50 (BT-549): 48.2 nM
inhibition (Bos taurus): 73%
GI50 (A549): 44 nM
IC50 [3]: 480 nM
GI50 (MOLT-4): 50.8 nM
GI50 (OVCAR-5): 269 nM
GI50 (RXF 393): 25.4 nM
GI50 (SK-MEL-5): 54.2 nM
GI50 (SF-268): 350 nM
GI50 (U-251): 44.3 nM
GI50 (HL-60(TB)): 26.8 nM
GI50 (UO-31): 209 nM
GI50 (DU-145): 44.4 nM
GI50 (NCI-H322M): 73.6 nM
GI50 (NCI-H522): 23.9 nM
GI50 (PC-3): 49.6 nM
solubility [4]: Soluble
GI50 (HOP-62): 47.8 nM
GI50 (MCF7): 33.3 nM
GI50 (SK-MEL-28): 48.7 nM
GI50 (SF-539): 25.4 nM
GI50 (COLO 205): 26.3 nM
GI50 (Malme-3M): 17.7 nM
GI50 (786-0): 93.2 nM
GI50 (A498): 20.2 nM
GI50 (SW-620): 38.4 nM
